Source: ChEMBL document CHEMBL4229344 (Eur J Med Chem, 2018)
Activity calls are given as the source filed them. The calls are words filed in the database; no cut-off is given here.

Columns and labels:
[1] = test system: Tyrosine-protein kinase ABL1 (Homo sapiens), P00519 [M351T]; test: Binding affinity to human phosphorylated ABL1 M351T mutant (S229 to K512 residues) expressed in mammalian expression system assessed as residual binding level at 1 uM by Kinomescan method relative to control
Procedure, shortened: (§1)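 Single-concentration (1 μM) competition-binding screen run by KINOMEscan against a panel of 468 purified kinases and mutants. The read-out is the relative binding activity of the test compound to each kinase.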

[2] = molecular target: Activin receptor type-1B (Homo sapiens) (UniProt P36896); test: Binding affinity to wild-type human ACVR1B (S187 to I505 residues) expressed in bacterial expression system assessed as residual binding level at 1 uM by Kinomescan method relative to control; procedure, shortened: as §1
[3] = molecular target: Ephrin type-A receptor 4 (Homo sapiens) (UniProt P54764); test: Binding affinity to wild-type human partial length EPHA4 (T601 to R897 residues) expressed in bacterial expression system assessed as residual binding level at 1 uM by Kinomescan method relative to control
Procedure, shortened: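 Kinome-wide competition binding screen against a panel of 468 purified kinases/mutants, with the test compound at a single concentration of 1 μM. Read-out is the relative binding activity of each kinase in the presence of compound.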

[4] = molecular target: Hormonally up-regulated neu tumor-associated kinase (Homo sapiens) (UniProt P57058); test: Binding affinity to wild-type human partial length HUNK (A31 to K354 residues) expressed in bacterial expression system assessed as residual binding level at 1 uM by Kinomescan method relative to control
[5] = test system: Mast/stem cell growth factor receptor Kit (Homo sapiens), P10721 [V559D,V654A]; test: Binding affinity to human partial length KIT V559D/V654A double mutant (Y545 to D952 residues) expressed in bacterial expression system assessed as residual binding level at 1 uM by Kinomescan method relative to control
Procedure, shortened: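 Kinome-wide single-concentration binding screen (KINOMEscan) at 1 μM against a panel of 468 purified kinases and mutants. Read-out is relative binding of each kinase compared with control. Selectivity across the panel was summarised as an S(10) score.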

[6] = molecular target: Serine/threonine-protein kinase LATS1 (Homo sapiens) (UniProt O95835); test: Binding affinity to wild-type human partial length LATS1 (Q678 to V1130 residues) expressed in bacterial expression system assessed as residual binding level at 1 uM by Kinomescan method relative to control
[7] = molecular target: Tyrosine-protein kinase Lyn (Homo sapiens) (UniProt P07948); test: Binding affinity to wild-type human partial length LYN (C219 to Q511 residues) expressed in bacterial expression system assessed as residual binding level at 1 uM by Kinomescan method relative to control
[8] = molecular target: Serine/threonine-protein kinase PAK 3 (Homo sapiens) (UniProt O75914); test: Binding affinity to wild-type human full length PAK3 (M1 to R544 residues) expressed in bacterial expression system assessed as residual binding level at 1 uM by Kinomescan method relative to control
Procedure, shortened: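 KINOMEscan competition binding against 468 purified kinases/mutants, test compound at 1 µM; residual binding relative to control.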

[9] = molecular target: Cyclin-dependent kinase 17 (Homo sapiens) (UniProt Q00537); test: Binding affinity to wild-type human full length PCTK2 (M1 to F523 residues) expressed in bacterial expression system assessed as residual binding level at 1 uM by Kinomescan method relative to control
Procedure, shortened: (§2)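 Single-concentration KINOMEscan (DiscoverX) binding screen at 1 μM against a panel of 468 purified kinases and mutants. The read-out is binding relative to control.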

[10] = molecular target: Serine/threonine-protein kinase pim-1 (Homo sapiens) (UniProt P11309); test: Binding affinity to wild-type human partial length PIM1 (A15 to K313 residues) expressed in bacterial expression system assessed as residual binding level at 1 uM by Kinomescan method relative to control
[11] = molecular target: Phosphatidylinositol 4-phosphate 5-kinase type-1 gamma (Homo sapiens) (UniProt O60331); test: Binding affinity to wild-type human partial length PIP5K1C (M1 to T668 residues) expressed in mammalian expression system assessed as residual binding level at 1 uM by Kinomescan method relative to control
Procedure, shortened: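 KINOMEscan competition binding against a panel of 468 purified kinases/mutants, compound tested at 1 μM; readout is relative binding activity versus control.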

[12] = molecular target: cAMP-dependent protein kinase catalytic subunit beta (Homo sapiens) (UniProt P22694); test: Binding affinity to wild-type human full length PKAC-beta (M1 to F351 residues) expressed in bacterial expression system assessed as residual binding level at 1 uM by Kinomescan method relative to control; procedure, shortened: as §2
[13] = molecular target: cGMP-dependent protein kinase 1 (Homo sapiens) (UniProt Q13976); test: Binding affinity to wild-type human partial length PRKG1 (L339 to F686 residues) expressed in bacterial expression system assessed as residual binding level at 1 uM by Kinomescan method relative to control
[14] = molecular target: STE20/SPS1-related proline-alanine-rich protein kinase (Homo sapiens) (UniProt Q9UEW8); test: Binding affinity to wild-type human partial length STK39 (P43 to I357 residues) expressed in mammalian expression system assessed as residual binding level at 1 uM by Kinomescan method relative to control
[15] = molecular target: Dual specificity testis-specific protein kinase 1 (Homo sapiens) (UniProt Q15569); test: Binding affinity to wild-type human full length TESK1 (R37 to S626 residues) expressed in bacterial expression system assessed as residual binding level at 1 uM by Kinomescan method relative to control; procedure, shortened: as §2
[16] = molecular target: Serine/threonine-protein kinase TNNI3K (Homo sapiens) (UniProt Q59H18); test: Binding affinity to wild-type human full length TNNI3K (M1 to S835 residues) expressed in bacterial expression system assessed as residual binding level at 1 uM by Kinomescan method relative to control; procedure, shortened: as §2
[17] = molecular target: Tyrosine-protein kinase ZAP-70 (Homo sapiens) (UniProt P43403); test: Binding affinity to wild-type human partial length ZAP70 (D20 to G299 residues) expressed in mammalian expression system assessed as residual binding level at 1 uM by Kinomescan method relative to control
[18] = molecular target: T1, Platelet-derived growth factor receptor alpha (Homo sapiens, UniProt P16234); test: Inhibition of PDGFRalpha autophosphorylation at Y849 residue in human EOL-1 cells up to 300 nM after 2 hrs by Western blot analysis; format: cell-based
[19] = molecular target: T1, Platelet-derived growth factor receptor alpha; test: Inhibition of PDGF-induced PDGFRalpha autophosphorylation at Y1018 residue in human NCI-H1703 cells after 2 hrs in presence of PDGF-AA by Western blot analysis; format: cell-based
NCI-H1703 = test: Induction of apoptosis in human NCI-H1703 cells assessed as cleaved caspase3 expression level after 72 hrs in presence of PDGF-AA by Western blot analysis; format: functional, cell-based
Procedure, shortened: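 Cells exposed to compound or DMSO for the stated periods, then lysed and immunoblotted for PARP and caspase-3 cleavage, with β-actin as loading control. NCI-H1703 stimulation used PDGF AA at 100 ng/mL.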

[20] = molecular target: T1, Platelet-derived growth factor receptor alpha

Q: For `Cc1ccc(NC(=O)c2ccc(CN(CCN(C)C)C(=O)c3cccnc3)cc2)cc1Nc1nccc(-c2cccnc2)n1`, which Activity [1] is on record?
A: 77%

Q: What about the Activity [2] of the same molecule?
A: 100%

Q: And the Activity [3]?
A: 94%

Q: And the Activity [4]?
A: 90%

Q: What about the Activity [5] of the same molecule?
A: 25%

Q: And the Activity [6]?
A: 98%

Q: And the Activity [7]?
A: 97%

Q: What about the Activity [8] of the same molecule?
A: 40%

Q: And the Activity [9]?
A: 99%

Q: What about the Activity [10] of the same molecule?
A: 98%

Q: And the Activity [11]?
A: 83%

Q: What about the Activity [12] of the same molecule?
A: 77%

Q: And the Activity [13]?
A: 85%

Q: And the Activity [14]?
A: 90%

Q: And the Activity [15]?
A: 100%

Q: What about the Activity [16] of the same molecule?
A: 100%

Q: What about the Activity [17] of the same molecule?
A: 100%

Q: What about the inhibition [18] of the same molecule?
A: Active

Q: What about the inhibition [19] of the same molecule?
A: Dose-dependent effect

Q: And the Activity (NCI-H1703)?
A: Active

Q: What about the GI50 [20] of the same molecule?
A: 34 nM
